Screens (PubChem BioAssay)
RGS16-Gao HTS = modulates binding between human RGS16 and Galphao; O15492+P09471; bead-based flow cytometry RGS16-Galphao binding, fluorescence; actives lie on both sides; binding response (% of control), % at 10 µM; 0.38% of 220,000 active; AID 1441; call rule not given here;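 further: Galphao activated by GDP with aluminum fluoride before binding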
RGS4-Gao reg = modulates binding of RGS4 to human Galphao | Multiplexed bead flow cytometry; actives lie on both sides | P09471 | 0.33% of 220,000 active | binding response (% of control), % at 10 µM; in the data active means binding response below about 49% or above about 150%; inactive means in between;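 further: fluorescent Galphao activated with aluminum fluoride binding bead-coupled RGS4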
RGS8-Gao = modulates binding of RGS8 to human Galphao. multiplexed bead flow cytometry; actives lie on both sides. AID 1423. 0.34% of 220,000 active. P09471. response (percent of control binding), % at 10 µM; in the data active means response below about 60% or above about 140%; inactive means in between;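 further: Galphao activated as the GDP aluminium fluoride complex binding bead-coupled RGS8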
RGS7-Gao reg = human RGS7-Galphao interaction regulation | P09471 | Multiplexed bead flow cytometry, RGS7-Galphao binding; actives lie on both sides | binding response (% of control), % at 10 µM | 0.35% of 220,000 active | AID 1439; in the data active means binding response below about 49% or above about 150%; inconclusive means no clear call, values can overlap the other calls; inactive means in between;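 further: fluorescent Galphao held in activated GDP-AlF4 state binding bead-coupled RGS7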
ABCB1 inh = blocks JC-1 efflux by human ABCB1 transporter. inhibition, % at 6.6 µM. P08183. 0.067% of 190,000 active. AID 1326. CCRF-Adr cells, flow cytometry; in the data active means inhibition above about 40%;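 further: 0% = vehicle and 100% = reference inhibitor; higher value means more JC-1 retained so stronger ABCB1 efflux block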
ABCG2 inh = human ABCG2 inhibition, ABCB1 as counter-screen; Q9UNQ0; IgMXP3 cells, JC-1 efflux, flow cytometry; inhibition, % at 6.6 µM; 0.1% of 190,000 active; AID 1325;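 active means inhibition above 80%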;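 further: 0% = DMSO and 100% = nicardipine control wells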
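Measure – % inhibition of efflux relative to nicardipine and DMSO · Test system – ABCG2 IgMXP3 and barcoded ABCB1 CCRF-Adr cell mix · Control set – nicardipine as high control, DMSO as low control · Compound – one concentration, 6.6 µM final · Signal – flow cytometry of retained JC-1 fluorescence · Timing – 10 min exposure at 25 °C with rotation, no wash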
ABCB1 single pt = inhibits human ABCB1 efflux, confirmed at single point; shares compounds with ABCG2 inh; CCRF-Adr cells, JC-1 efflux, flow cytometry; inhibition, % at 6.6 µM; 7% of 270 active; AID 1451;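 active means inhibition of pump activity above 50%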;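 further: 0% = DMSO and 100% = nicardipine full pump inhibition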
ABCG2 single pt = confirmation of human ABCG2 transporter inhibitors, ABCB1 counter-screen. shares compounds with ABCG2 inh. IgMXP3 cells, JC-1 efflux, flow cytometry. inhibition, % at 6.6 µM. 6% of 270 active. AID 1453;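 active means inhibition above 50%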;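 further: 0% = DMSO wells and 100% = nicardipine pump inhibitor wells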
IgMXP3 autofluor = counter-screen for ABCG2 inhibitors: compound fluorescence in IgMXP3 cells | fluorescence at 6.6 µM | compound autofluorescence 488/530 nm, flow; hits give high values | AID 1480 | 30% of 270 active | shares compounds with ABCG2 inh;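 active means fluorescence in ABCG2-expressing cells above the plate's control-well mean plus 3 SD, cut at about 15 in these data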;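 further: median cell fluorescence with compound minus that of DMSO-treated control cells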
CCRF autofluor = CCRF-Adr autofluorescence flag for ABCB1 confirmation; 30% of 270 active; fluorescence at 6.6 µM; shares compounds with ABCG2 inh; CCRF-Adr cells, compound autofluorescence 488/530 nm, flow cytometry; hits give high values;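 active means fluorescence beyond the plate control mean plus 3 SD, with a fluorescence-to-maximum score over 2, cut at about 25 in these data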
* = called active by the depositor; ? = inconclusive; / = no result shown; + = active, no number; [ ] = remark or other dose. This is a sample that favours compounds with a hit; in the whole collection about 0.83% have one here.

SMILES	RGS16-Gao HTS	RGS4-Gao reg	RGS8-Gao	RGS7-Gao reg	ABCB1 inh	ABCG2 inh	others
CCOC(=O)c1ccccc1NS(=O)(=O)c1ccccc1	98.4	100.2	102.4	96.5	0.5	2.0
CCOC(=O)c1cccc(NC(=O)c2cnc3ccccc3n2)c1	101.2	97.9	103.5	97.3	2.5	91.2*	ABCB1 single pt=1.7;ABCG2 single pt=67.5*;IgMXP3 autofluor=-0.59;CCRF autofluor=-4.44
Cc1cc(C)n(-c2ccc(Cl)c(C(=O)Nc3cc(C(F)(F)F)ccc3Cl)n2)n1	102.1	100.9	102.9	101.2	9.0	116.3*	ABCB1 single pt=5.4;ABCG2 single pt=14.9;IgMXP3 autofluor=-1.14;CCRF autofluor=-1.49
O=c1[nH]oc2cc(Cl)ccc12	95.4	99.5	98.0	?	/	/
Cc1ccc(CN2CCN(/N=C/c3cc(Br)cc(Br)c3O)CC2)cc1	161.0	106.1	114.5	105.1	-1.7	4.5
COc1ccc(/C=N/Nc2cc(=O)n(C)c(=O)n2C)cc1OC	88.4	95.8	95.5	98.2	2.9	88.2*	ABCB1 single pt=2.2;ABCG2 single pt=48.3;IgMXP3 autofluor=23.3*;CCRF autofluor=7.91
COc1ccccc1CC(=O)Nc1cccc(C)n1	105.0	101.1	103.5	96.7	0.6	3.9
CC(C)Nc1cc(C(F)(F)F)nc(-c2ccccn2)n1	159.8	152.7*[activator]	94.6	273.6*[activator]	0.4	8.6
CCOc1nc(SCCOc2ccc(C)cc2)nc(N(C)C)n1	177.5	122.9	131.3	121.2	3.1	102.5*	ABCB1 single pt=5.3;ABCG2 single pt=24.8;IgMXP3 autofluor=-1.34;CCRF autofluor=-0.14
CN(C)CCNCc1ccccc1OC1CCCC1	104.0	103.4	102.0	102.6	-1.3	-9.4
CCC(C)C(NC(N)=O)C(=O)Nc1ccc(OCc2ccccc2)cc1 (stereo not given)	95.0	96.6	98.3	?	/	/
COc1cccc(-c2nc(N3CCC(C)CC3)c3ccccc3n2)c1O	98.5	98.3	101.5	96.1	3.9	43.5
COc1ccc(N(CC(=O)Nc2nccs2)S(=O)(=O)c2c(C)[nH]c(=O)[nH]c2=O)cc1	136.1	105.6	113.3	107.1	-0.5	-0.9
CCOC(=O)N1CCC(NC(=O)c2cnc3n(c2=O)CCS3)CC1	-12.8*	-14.5*	2.7*	-21.1*	-0.8	-1.0
CCCN1C(=O)/C(=C/c2ccc(N3CCOCC3)cc2)NC1=S	96.5	95.4	97.0	97.0	-0.3	-0.6
COc1cccc(NC(=O)Nc2ccncc2)c1	99.6	98.7	101.2	95.5	44.5*	58.6	ABCB1 single pt=0.8;ABCG2 single pt=29.4;IgMXP3 autofluor=0.96;CCRF autofluor=5.01
COc1ccccc1OCCOc1ccc(C(=O)c2ccccc2)cc1	111.2	98.6	103.4	97.6	5.2	87.2*	ABCB1 single pt=-10.8;ABCG2 single pt=31.4;IgMXP3 autofluor=51.8*;CCRF autofluor=81.8*
O=C(CN1CCC(n2nnc3ccccc32)CC1)Nc1ccc2c(c1)CCC2	106.6	104.5	100.6	107.9	1.3	5.8
COc1c(Cl)cc(Cl)cc1C(=O)n1nc(C)cc1C	133.7	105.4	111.8	103.0	1.9	4.0
CCN1/C(=C/c2ccc3cc(C)ccc3[n+]2CC)Sc2cc(C)ccc21	101.2	104.2	93.1	104.1	10.0	+	ABCB1 single pt=114.2*;ABCG2 single pt=8.2;IgMXP3 autofluor=118*;CCRF autofluor=187*
CCCCCCCCNC(=O)c1cccnc1SCC(=O)Nc1ccccc1OC	134.1	106.0	107.3	103.1	5.0	92.5*	ABCB1 single pt=24.4;ABCG2 single pt=40.4;IgMXP3 autofluor=-1.69;CCRF autofluor=-0.54
CCN1C(=O)/C(=C/c2ccc(N3CCCC3)cc2)NC1=S	78.0	123.2	82.0	126.2	22.8	78.7	ABCB1 single pt=18.9;ABCG2 single pt=7.1;IgMXP3 autofluor=20.2*;CCRF autofluor=43.6*
O=C(CN1C(=O)NC2(CCCC2)C1=O)N1CCN(C(=O)c2ccco2)CC1	104.2	109.8	102.2	104.4	-0.1	0.2
CC(=O)Oc1c(/C=C(\C#N)C(N)=O)[nH]c2ccccc12	93.4	97.6	99.9	99.2	163.3*	199.9*	ABCB1 single pt=-18.4;ABCG2 single pt=-1.4;IgMXP3 autofluor=132*;CCRF autofluor=272*
O=C(Nc1ccc(F)cc1)NC1(C(=O)NCc2cccs2)CCCCC1	125.7	109.1	105.2	104.1	0.1	1.0
SMILES	RGS16-Gao HTS	RGS4-Gao reg	RGS8-Gao	RGS7-Gao reg	ABCB1 inh	ABCG2 inh	others
O=C(Cc1ccccc1)Nc1cc(Cl)ccc1Sc1ccccc1	97.5	99.2	98.5	98.8	4.5	89.0*	ABCB1 single pt=3.6;ABCG2 single pt=8.2;IgMXP3 autofluor=-1.69;CCRF autofluor=4.66
CCOC(=O)c1sc2cc([N+](=O)[O-])cc(SCCO)c2c1N	80.2	97.3	94.4	99.9	2.5	81.8*	ABCB1 single pt=0.9;ABCG2 single pt=21.1;IgMXP3 autofluor=1.41;CCRF autofluor=-0.69
O=C(O)CC/C(=N/NC(=O)CNC(=O)C(c1ccccc1)c1ccccc1)c1ccccc1	109.9	102.3	101.4	?	/	/
Cc1ccc(OCC(=O)Nc2nnc(C3CCCO3)s2)c(Br)c1 (stereo not given)	92.5	96.5	94.5	99.1	0.5	6.4
O=C(COc1ccccc1[N+](=O)[O-])Nc1ccc(Br)cc1	125.8	133.3	118.7	?	/	/
CC(C)(C)c1ccc(-c2noc(-c3ccno3)n2)cc1	98.2	97.9	98.6	?	/	/
CCCN(CCC)C(=O)CSc1nc2ccccc2c(=O)n1C1CCCC1	94.4	93.0	93.2	92.5	52.2*	43.5
CCC(C)c1ccc(NC(=S)NCCn2cc(Br)cn2)cc1 (stereo not given)	108.0	102.3	104.2	100.2	7.3	126.4*	ABCB1 single pt=1.5;ABCG2 single pt=33.6;IgMXP3 autofluor=-1.74;CCRF autofluor=-3.24
Clc1ccc(Cl)c(-c2ccc(/C=N/c3ncn[nH]3)o2)c1	102.4	102.8	98.7	99.2	4.1	83.5*	ABCB1 single pt=-0.3;ABCG2 single pt=9.2;IgMXP3 autofluor=1.06;CCRF autofluor=-0.64
CCOc1ccc(OCc2ccc(C(=O)OCc3ccccn3)o2)cc1	100.5	100.4	101.2	98.9	2.6	86.7*	ABCB1 single pt=0.5;ABCG2 single pt=26.1;IgMXP3 autofluor=0.46;CCRF autofluor=-2.74
Cc1onc(-c2c(F)cccc2Cl)c1C(=O)OCC(=O)NC1CC1	155.6	104.8	113.8	105.7	1.6	6.7
COc1ccc(N2C(S)=C(C#N)C(=O)NC23CCCCC3)cc1	97.8	97.6	98.9	96.5	-0.5	-2.4
C(=N\Nc1nc2ccccc2[nH]1)/c1ccc2c(c1)OCCO2	106.6	107.0	106.7	?	/	/
O=C(COC(=O)c1ccncc1)NCc1ccccc1	101.3	99.2	99.5	98.6	0.3	0.8
Cn1c(=O)c(NCCc2ccccc2)c2c3c(cccc31)C(=O)c1ccccc1-2	102.6	103.5	100.3	101.5	70.5*	150.8*	ABCB1 single pt=10.2;ABCG2 single pt=33.5;IgMXP3 autofluor=55*;CCRF autofluor=143*
